Series [1] has as its system Aorta. As to the kind of experiment: Vasorelaxant activity in potassium depolarized guinea pig aorta assessed as inhibition of calcium-induced contraction at 50 uM after 30 mins. It is filed as functional, Cavia porcellus. On the set-up: scale not given: the % may be the effect or the level left. Summed up:
(§1)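 Guinea pig aortic strips depolarized with K+ (80 mM). Calcium-induced contraction measured; inhibition expressed as percent change from control, n = 3−5.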

Series [2] relates to Left cardiac atrium. As to the kind of experiment: Negative inotropic activity in potassium depolarized guinea pig left atrium assessed as reduction in developed tension after 30 mins. The class given is functional. The conditions noted are these: Cavia porcellus, 0.5 h. The procedure, abridged:
(§2)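 Guinea pig left atria electrically driven at 1 Hz. EC50 taken from log concentration−response curves by Litchfield and Wilcoxon probit analysis, n = 6−7. Not calculated when the maximum effect was below 50%.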

For series [3], the system named is Left cardiac atrium. Description: Negative inotropic activity in potassium depolarized guinea pig left atrium assessed as reduction in developed tension at 10^-6 M after 30 mins. It is filed as functional, Cavia porcellus. On the set-up: scale not given: the % may be the effect or the level left.
The subject of series [4] is Right cardiac atrium. Description: Negative chronotropic activity in potassium depolarized guinea pig right atrium assessed as reduction in atrial rate at 50 uM after 30 mins. It is filed as functional, Cavia porcellus. More on the design: scale not given: the % may be the effect or the level left.
For series [5], the system named is Aorta. Description: Vasorelaxant activity in potassium depolarized guinea pig aorta assessed as inhibition of calcium-induced contraction at 10^-4 M after 30 mins. The class given is functional, Cavia porcellus. On the set-up: scale not given: the % may be the effect or the level left. The procedure, abridged: as §1
In series [6] the test system is Left cardiac atrium. Description: Negative inotropic activity in potassium depolarized guinea pig left atrium assessed as reduction in developed tension at 5 uM after 30 mins. The class given is functional, Cavia porcellus. On the set-up: scale not given: the % may be the effect or the level left.
The nature of series [7]: Relaxant activity in potassium depolarized guinea pig ileum longitudinal smooth muscle assessed as inhibition of calcium-induced contraction at 10^-5 M after 30 mins. The class given is functional, Cavia porcellus. On the set-up: scale not given: the % may be the effect or the level left.
Series [8] deals with Left cardiac atrium. Description: Negative inotropic activity in potassium depolarized guinea pig left atrium assessed as reduction in developed tension at 10^-5 M after 30 mins. It is filed as functional, Cavia porcellus. More on the design: scale not given: the % may be the effect or the level left.
For series [9], the system named is Left cardiac atrium. As to the kind of experiment: Potency index, ratio of diltiazem EC50 to compound EC50 for negative inotropic activity against potassium depolarized guinea pig left atrium.
Series [10] concerns Liver microsome. Description: Stability in human liver microsomes at 1 uM after 2 to 60 mins by LC-MS analysis in absence of NADPH. In general terms: Liver microsomes are a subcellular fraction often used to study metabolism.
Series [11] is described as follows: Relaxant activity in potassium depolarized guinea pig ileum longitudinal smooth muscle assessed as inhibition of calcium-induced contraction after 30 mins. The conditions noted are these: Cavia porcellus, 0.5 h. The class given is functional, tissue-based.
The target in series [12] is Cytochrome P450 2D6 (Homo sapiens, UniProt P10635). Description: Inhibition of CYP2D6 in human liver microsomes using dextromethorphan as substrate after 10 mins by LC-MS analysis.
Series [13] in a line: Relaxant activity in potassium depolarized guinea pig ileum longitudinal smooth muscle assessed as inhibition of calcium-induced contraction at 0.05 uM after 30 mins. More on the design: scale not given: the % may be the effect or the level left. The class given is functional, Cavia porcellus.
Series [14] can be described thus: in vitro. The conditions noted are these: human, liver microsomes.
Series [15] can be described thus: Half life in human liver microsomes assessed as CYP-mediated compound degradation at 1 uM by LC-MS analysis.
The target of series [16] is T1, Cytochrome P450 1A2 (Homo sapiens, UniProt P05177).
T1 sequence (P05177 whole entry): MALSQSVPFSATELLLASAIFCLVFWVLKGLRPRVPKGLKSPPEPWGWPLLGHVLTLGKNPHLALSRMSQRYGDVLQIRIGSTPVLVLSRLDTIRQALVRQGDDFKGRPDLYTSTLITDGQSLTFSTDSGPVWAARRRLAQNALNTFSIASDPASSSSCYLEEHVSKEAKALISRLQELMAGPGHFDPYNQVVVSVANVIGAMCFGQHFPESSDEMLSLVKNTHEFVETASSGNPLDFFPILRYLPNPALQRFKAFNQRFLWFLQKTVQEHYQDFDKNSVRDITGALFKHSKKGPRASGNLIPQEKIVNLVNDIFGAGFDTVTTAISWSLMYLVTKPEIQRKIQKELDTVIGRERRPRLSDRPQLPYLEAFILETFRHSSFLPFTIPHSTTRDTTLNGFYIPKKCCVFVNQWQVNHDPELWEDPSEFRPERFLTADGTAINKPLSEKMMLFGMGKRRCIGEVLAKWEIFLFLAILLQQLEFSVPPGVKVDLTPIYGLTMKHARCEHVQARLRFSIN
As to the kind of experiment: Inhibition of CYP1A2 in human liver microsomes using phenacetin as substrate after 30 mins by LC-MS analysis.

For series [17], the target named is Cytochrome P450 2C19 (Homo sapiens, UniProt P33261). As to the kind of experiment: Inhibition of CYP2C19 in human liver microsomes using (S)-mephenytoin as substrate after 40 mins by LC-MS analysis.
For series [18], the target named is Cytochrome P450 2C9 (Homo sapiens, UniProt P11712). Description: Inhibition of CYP2C9 in human liver microsomes using tolbutamide as substrate after 20 mins by LC-MS analysis.
In series [19] the test system is Left cardiac atrium. As to the kind of experiment: Negative inotropic activity in potassium depolarized guinea pig left atrium assessed as reduction in developed tension at 50 uM after 30 mins. The class given is functional, Cavia porcellus. On the set-up: scale not given: the % may be the effect or the level left.
Series [20] concerns Right cardiac atrium. Description: Negative chronotropic activity in potassium depolarized guinea pig right atrium assessed as reduction in atrial rate at 10^-5 M after 30 mins. It is filed as functional, Cavia porcellus. More on the design: scale not given: the % may be the effect or the level left.
Series [21] concerns Left cardiac atrium. As to the kind of experiment: Negative inotropic activity in potassium depolarized guinea pig left atrium assessed as reduction in developed tension. The class given is functional. The conditions noted are these: Cavia porcellus. The procedure, abridged:
as §2

The test system of series [22] is Left cardiac atrium. Description: Negative inotropic activity in potassium depolarized guinea pig left atrium assessed as reduction in developed tension at 10^-5 M. It is filed as functional, Cavia porcellus. More on the design: scale not given: the % may be the effect or the level left.
In series [23] the test system is Aorta. As to the kind of experiment: Vasorelaxant activity in potassium depolarized guinea pig aorta assessed as inhibition of calcium-induced contraction at 10^-6 M. The class given is functional, Cavia porcellus. On the set-up: scale not given: the % may be the effect or the level left. The procedure, abridged:
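Guinea pig aortic strips depolarized with 80 mM K+, then contracted by calcium addition. The read-out is percent inhibition of the calcium-induced contraction, expressed as percent change from control, with n = 3–5.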

The subject of series [24] is Aorta. As to the kind of experiment: Vasorelaxant activity in potassium depolarized guinea pig aorta assessed as relaxation of calcium-induced contraction. It is filed as functional, tissue-based. The conditions noted are these: Cavia porcellus. Summed up:
as §1

The nature of series [25]: Relaxant activity in potassium depolarized guinea pig ileum longitudinal smooth muscle assessed as inhibition of calcium-induced contraction at 5 uM after 30 mins. More on the design: scale not given: the % may be the effect or the level left. It is filed as functional, Cavia porcellus.
In series [26] the test system is Aorta. As to the kind of experiment: Vasorelaxant activity in potassium depolarized guinea pig aorta assessed as inhibition of calcium-induced contraction at 10^-4 M. It is filed as functional, Cavia porcellus. More on the design: scale not given: the % may be the effect or the level left. Summed up:
as §1

The subject of series [27] is Right cardiac atrium. Description: Negative chronotropic activity in potassium depolarized guinea pig right atrium assessed as reduction in atrial rate at 10^-6 M after 30 mins. It is filed as functional, Cavia porcellus. More on the design: scale not given: the % may be the effect or the level left.
Series [28] concerns Right cardiac atrium. Description: Negative chronotropic activity in potassium depolarized guinea pig right atrium assessed as reduction in atrial rate after 30 mins. The class given is functional. The conditions noted are these: Cavia porcellus, 0.5 h.

Molecules are shown by their SMILES.

Chain of Cytochrome P450 2C19 (P33261 whole entry): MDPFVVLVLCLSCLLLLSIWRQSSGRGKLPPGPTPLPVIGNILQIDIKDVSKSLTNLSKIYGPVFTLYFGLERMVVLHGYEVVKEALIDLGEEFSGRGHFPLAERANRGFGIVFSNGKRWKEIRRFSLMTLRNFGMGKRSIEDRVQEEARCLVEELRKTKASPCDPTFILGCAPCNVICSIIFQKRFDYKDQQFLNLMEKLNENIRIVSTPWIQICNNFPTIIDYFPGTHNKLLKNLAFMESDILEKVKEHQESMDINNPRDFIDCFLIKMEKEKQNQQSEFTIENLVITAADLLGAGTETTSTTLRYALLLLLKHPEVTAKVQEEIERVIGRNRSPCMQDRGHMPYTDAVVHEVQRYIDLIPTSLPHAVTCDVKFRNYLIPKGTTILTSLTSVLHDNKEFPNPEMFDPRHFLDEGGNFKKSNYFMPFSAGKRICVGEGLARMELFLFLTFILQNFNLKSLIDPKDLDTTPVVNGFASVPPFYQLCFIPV
Chain of Cytochrome P450 2D6 (P10635 whole entry): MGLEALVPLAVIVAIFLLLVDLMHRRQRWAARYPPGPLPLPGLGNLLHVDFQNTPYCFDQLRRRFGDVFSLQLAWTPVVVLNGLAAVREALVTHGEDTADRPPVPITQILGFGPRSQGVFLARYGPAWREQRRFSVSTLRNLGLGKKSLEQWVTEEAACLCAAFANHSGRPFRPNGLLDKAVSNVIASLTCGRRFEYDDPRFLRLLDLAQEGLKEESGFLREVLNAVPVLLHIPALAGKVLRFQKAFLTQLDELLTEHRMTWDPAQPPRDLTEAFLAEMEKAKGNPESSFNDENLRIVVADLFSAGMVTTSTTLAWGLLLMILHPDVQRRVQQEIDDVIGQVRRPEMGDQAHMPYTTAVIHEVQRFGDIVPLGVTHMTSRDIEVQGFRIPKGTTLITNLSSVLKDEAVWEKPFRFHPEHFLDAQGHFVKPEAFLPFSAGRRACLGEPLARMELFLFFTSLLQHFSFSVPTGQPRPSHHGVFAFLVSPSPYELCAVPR
Chain of Cytochrome P450 2C9 (P11712 whole entry): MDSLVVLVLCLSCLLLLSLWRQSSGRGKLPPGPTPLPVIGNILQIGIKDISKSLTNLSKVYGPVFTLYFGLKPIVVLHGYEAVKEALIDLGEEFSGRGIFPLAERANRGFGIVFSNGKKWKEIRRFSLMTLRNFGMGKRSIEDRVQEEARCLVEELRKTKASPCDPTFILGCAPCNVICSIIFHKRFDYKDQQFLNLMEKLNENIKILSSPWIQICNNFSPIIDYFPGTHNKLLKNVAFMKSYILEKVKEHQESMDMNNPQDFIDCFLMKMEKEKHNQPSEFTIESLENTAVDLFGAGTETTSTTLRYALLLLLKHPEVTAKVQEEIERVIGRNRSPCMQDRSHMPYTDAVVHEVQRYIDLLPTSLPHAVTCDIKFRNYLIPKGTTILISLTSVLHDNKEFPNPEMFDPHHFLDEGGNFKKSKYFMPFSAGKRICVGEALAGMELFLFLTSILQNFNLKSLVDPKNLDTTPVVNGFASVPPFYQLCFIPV

On to `COc1ccc(C2(O)Sc3ccccc3-n3c2noc3=O)cc1` (stereo not given), for which the results for the Activity in series [1], in series [3] and in series [4] were 19%, 95% and 26%, respectively. For the same compound, in series [2], the EC50 (commonly the concentration that produces a half-maximal response) stood at 100 nM.

For `CCOC1(c2cccc(OC)c2)SC=C(C)n2c1noc2=O` (stereo not given), the Activity came out at 31% in series [5], 71% in series [6], 2% in [4] and 43% in series [7]. For the same compound, in series [2], the EC50 came out at 38 nM.

On to `CC1=CSC(O)(c2ccccc2)c2noc(=O)n21` (stereo not given), for which the figures for the Activity in series [8], in series [1] and in series [4] were 95%, 4% and 14%, respectively. Besides, the “Ratio EC50” value in series [9] turned out to be 3.4. Also, the EC50 in series [2] is 230 nM.

On to `CCOC1(c2ccc(OC)cc2)SC=C(C)n2c1noc2=O` (stereo not given), for which the Stability result in series [10] is “Stable”. The IC50 (in general, the concentration needed to halve the response being measured) in series [11] turned out to be 17 nM; in series [12], 12500 nM; in [16] it was 5200 nM; in series [17], 2500 nM; in series [18], 13600 nM. The Activity worked out at 86% in series [13], 29% in series [5], 76% in series [3] and 3% in series [4]. The microsomal CLint – broadly, a measure of how fast metabolising enzymes remove a compound, apart from limits set by blood flow – at 1 µM in series [14] stood at 278 µL/min/mg. In addition, the half-life – broadly, the time needed for the level to fall by half in the phase considered – at 1 µM in [15] was found to be 6 min. In addition, the EC50 in series [2] came out at 22 nM.

With `COc1ccccc1C1(O)SC=C(C)n2c1noc2=O` (stereo not given), the Activity in series [19] stood at 94%; in series [5], 25%; in series [20], 11%. Besides, in [2], the EC50 is 930 nM.

Turning to `COc1ccc(CCN(C)CCCC(C#N)(c2ccc(OC)c(OC)c2)C(C)C)cc1OC` (stereo not given), the EC50 in [21] amounted to 610 nM. Moreover, the Activity in [22] is on record as 84%; in [23], 95%. In addition, the IC50 in series [24] turned out to be 380 nM.

Turning to `COC(=O)C1=C(C)NC(C)=C(C(=O)OC)C1c1ccccc1[N+](=O)[O-]` [NIFEDIPINE], in series [21], the EC50 was 260 nM. The results for the Activity in series [22] and in [23] were 97% and 82%, respectively.

For `CCOC1(c2ccccc2OC)SC=C(C)n2c1noc2=O` (stereo not given), the Activity is given as 28% in [5], 85% in [6] and 29% in series [20]. In addition, the EC50 in series [2] came out at 140 nM.

Regarding `COc1ccc([C@@H]2Sc3ccccc3N(CCN(C)C)C(=O)[C@@H]2OC(C)=O)cc1` [DILTIAZEM], the Activity came to 78% in series [8]; 98% in series [25]; 88% in series [5]; 78% in series [22]; 88% in [26]; 94% in [27]. In series [11], the IC50 is 110 nM. For the same compound, the EC30 (commonly the point of the concentration-response curve where the effect stands at 30%) in [28] worked out at 70 nM.

These data come from ChEMBL document CHEMBL3817843, “Understanding Oxadiazolothiazinone Biological Properties: Negative Inotropic Activity versus Cytochrome P450-Mediated Metabolism” (J Med Chem, 2016).
